TLR4-MyD88 BLA = inhibitors of TLR4-MyD88 association in cells, primary screen, cell-based, HeLa CL3-4, BLA complementation, FRET ratio; Toll-like receptor 4 (Homo sapiens) + Myeloid differentiation primary response protein …; HeLa CL3-4 TLR4/MyD88 BLA complementation; inhibition, % at 8.4 µM; actives 0.18% (n = 200,000); AID 861, 2007; in the data active = inhibition above about 25%;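 also: 0% = vehicle and 100% = reference inhibitor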
MT1-MMP act inh = blockers of MT1-MMP proenzyme processing, primary screen, HT1080 RFP-PRO-GFP cells, GFP/RFP fluorescence; GFP/RFP ratio fluorescence, overnight; percent of plate control window, DMSO zero; Matrix metalloproteinase-14 (Homo sapiens), P50281; actives 0.061% (n = 360,000); AID 651647, 2012; GFP/RFP ratio change, % at 20 µM;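 active = GFP/RFP ratio change of at least 30% with cell ATP level not reduced by more than half and red fluorescence within 50% of control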
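Assay system – RFP-PRO-GFP reporter HT1080 cells · Compound dosing – single dose of 20 µM compound, 1% DMSO final · Incubation – overnight compound exposure at 37 °C · Measure – GFP/RFP fluorescence ratio · Benchmarks – DMSO wells and RFP-L50D-GFP cells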
TLR9-MyD88 block = inhibitors of TLR9-MyD88 association in cells, primary screen, cell-based, CHO, BLA complementation, fluorescence. Toll-like receptor 9 (Homo sapiens) + Myeloid differentiation primary response protein …. CCF4 FRET ratio. inhibition, % at 4.98 µM. actives 0.21% (n = 340,000). AID 504734, 2011;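 active = inhibition above the mean over all tested compounds plus 3 SD, cut at about 21% in these data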;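 also: 0% = DMSO only wells and 100% = clavulanate BLA inhibitor control wells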
Target sequence (Q99836 whole entry, looked up): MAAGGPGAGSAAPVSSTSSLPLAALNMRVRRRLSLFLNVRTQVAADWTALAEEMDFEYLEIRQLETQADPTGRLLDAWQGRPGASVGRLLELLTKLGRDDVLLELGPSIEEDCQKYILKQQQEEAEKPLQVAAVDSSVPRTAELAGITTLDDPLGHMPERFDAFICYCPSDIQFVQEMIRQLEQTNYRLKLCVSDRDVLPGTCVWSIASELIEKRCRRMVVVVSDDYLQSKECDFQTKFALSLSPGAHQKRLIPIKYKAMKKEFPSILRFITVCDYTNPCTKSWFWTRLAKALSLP
Target sequence (Q9NR96 whole entry, looked up): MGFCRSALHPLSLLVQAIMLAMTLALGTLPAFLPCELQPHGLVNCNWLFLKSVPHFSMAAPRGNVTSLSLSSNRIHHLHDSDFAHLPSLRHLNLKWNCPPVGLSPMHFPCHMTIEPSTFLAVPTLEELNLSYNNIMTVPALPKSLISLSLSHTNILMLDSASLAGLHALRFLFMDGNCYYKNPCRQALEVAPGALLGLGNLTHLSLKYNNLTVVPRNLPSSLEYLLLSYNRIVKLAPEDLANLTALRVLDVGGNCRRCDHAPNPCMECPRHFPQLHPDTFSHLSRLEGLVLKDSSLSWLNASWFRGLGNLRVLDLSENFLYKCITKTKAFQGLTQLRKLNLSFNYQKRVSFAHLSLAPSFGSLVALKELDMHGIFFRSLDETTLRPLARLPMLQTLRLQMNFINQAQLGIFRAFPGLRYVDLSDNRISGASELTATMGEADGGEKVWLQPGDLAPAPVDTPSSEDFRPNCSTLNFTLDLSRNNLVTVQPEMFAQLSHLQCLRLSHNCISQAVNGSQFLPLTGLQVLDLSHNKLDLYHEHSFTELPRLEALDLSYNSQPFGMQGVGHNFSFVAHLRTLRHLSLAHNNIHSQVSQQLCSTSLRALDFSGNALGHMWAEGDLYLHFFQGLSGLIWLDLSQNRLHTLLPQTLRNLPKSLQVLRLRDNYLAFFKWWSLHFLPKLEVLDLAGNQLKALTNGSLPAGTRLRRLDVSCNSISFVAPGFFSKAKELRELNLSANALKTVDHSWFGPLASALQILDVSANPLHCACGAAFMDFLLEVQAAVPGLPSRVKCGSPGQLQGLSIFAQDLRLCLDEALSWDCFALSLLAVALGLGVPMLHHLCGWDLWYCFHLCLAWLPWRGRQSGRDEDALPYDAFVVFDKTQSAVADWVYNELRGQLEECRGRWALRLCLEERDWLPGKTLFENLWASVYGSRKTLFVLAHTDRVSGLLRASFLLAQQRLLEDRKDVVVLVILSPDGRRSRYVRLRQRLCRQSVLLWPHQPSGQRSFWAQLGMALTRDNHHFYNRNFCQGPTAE
NOD2-RIPK2 inh = NOD2-RIPK2 binding disruptors in cells, primary screen, fluorescence, CHO cells, BLA complementation. Receptor-interacting serine/threonine-protein kinase 2 (Homo sapiens), O43353. CCF4 ratio. inhibition, % at 4.98 µM. actives 0.38% (n = 360,000); in the data active = inhibition above about 21%;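 also: 0% = vehicle only and 100% = reference blocker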
SKN-1 inh = suppressors of acrylamide-induced Pgst-4::GFP reporter in worms, primary screen, SKN-1 inhibitor project, whole organism, uHTS, GFP/RFP fluorescence ratio, strain VP596 | C. elegans VP596 Pgst-4::GFP/RFP ratio, 24 h | inhibition, % at 21.8 µM | actives 0.49% (n = 360,000) | AID 624304, 2012;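 active = interference check ratio from 0.5 to 1.5 plus GFP to RFP signal ratio inhibition reaching or exceeding a fixed threshold, cut at about 30% in these data, passing the limit was not always enough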
TLR4 MyD88 cnf = TLR4-MyD88 association inhibitors, retest, confirmation, cell-based, HeLa CL3-4, BLA complementation, FRET ratio; shares compounds with TLR4-MyD88 BLA; CCF4 FRET ratio; inhibition, % at 8.4 µM; actives 50% (n = 350); AID 941, 2007;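 active = mean inhibition across three repeat runs above about 25% carried over from the earlier screen, limit read from the data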;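 also: plate controls were DMSO only for no effect and clavulanic acid blocking BLA at full dose for full effect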
BLA inhibitor ct = counter-screen for TLR4-MyD88 inhibitors: beta-lactamase reporter inhibitors; actives 63% (n = 350); inhibition, % at 8.4 µM; AID 1237; shares compounds with TLR4-MyD88 BLA; HeLa BLA reporter, CCF4 FRET ratio;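 active = mean inhibition over three repeats above about 26% taken from the earlier screen, limit read from the data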;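 also: HeLa cells stably expressing beta-lactamase reporter as counterscreen for TLR4-MyD88 inhibitors; 0% = DMSO and 100% = clavulanic acid full inhibition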
Numbers without * were called inactive. Only some compounds are listed: those with a hit (about 0.99% of all), similar ones and a draw of the others.

How did O=C(NCCCc1ccccc1)c1ccccc1 do in these assays?
TLR4-MyD88 BLA: 26*; MT1-MMP act inh: 4; TLR9-MyD88 block: -2; NOD2-RIPK2 inh: -11; SKN-1 inh: -6; TLR4 MyD88 cnf: -9; BLA inhibitor ct: -3

Results for COc1cccc(C#CC2=CC(=O)C[C@H](c3ccc(F)cc3)C2)c1 ?
MT1-MMP act inh: -1; TLR9-MyD88 block: -1; NOD2-RIPK2 inh: -7; SKN-1 inh: -3

Results for COc1ccc(NC2CCCN(C(=O)CCc3cn[nH]c3)C2)cc1 (stereo not drawn) ?
MT1-MMP act inh: -2; TLR9-MyD88 block: 5; NOD2-RIPK2 inh: -6; SKN-1 inh: -9

Results for O=[N+]([O-])c1ccc(N/N=C/c2cn(-c3ccccc3)nc2-c2ccccc2)cc1 ?
TLR4-MyD88 BLA: 38*; MT1-MMP act inh: -12; TLR9-MyD88 block: 14; NOD2-RIPK2 inh: 10; SKN-1 inh: -5; TLR4 MyD88 cnf: 38*; BLA inhibitor ct: 75*

Results for COc1cccc(-c2nc(-c3ccc(Br)o3)no2)c1 ?
MT1-MMP act inh: 3; TLR9-MyD88 block: 7; NOD2-RIPK2 inh: -3; SKN-1 inh: -9

How did O=c1cc[nH]c2c1ccc1cccnc12 do in these assays?
MT1-MMP act inh: 1; TLR9-MyD88 block: -2; NOD2-RIPK2 inh: -25; SKN-1 inh: 2

Results for O=C(NNC(=O)c1ccc(NC(=O)c2ccccc2)cc1)c1ccccc1 ?
TLR4-MyD88 BLA: 5; MT1-MMP act inh: 3; NOD2-RIPK2 inh: -6; SKN-1 inh: -5

Results for CC1CCN(Cc2ccc(-c3nn[nH]n3)cc2)CC1 ?
TLR4-MyD88 BLA: 27*; MT1-MMP act inh: -1; TLR9-MyD88 block: -19; NOD2-RIPK2 inh: -2; SKN-1 inh: 0; TLR4 MyD88 cnf: -5; BLA inhibitor ct: 4

Results for CC(=O)C1=NN(c2ccccc2)C(c2cccs2)N1c1ccccc1 (stereo not drawn) ?
TLR4-MyD88 BLA: 27*; TLR4 MyD88 cnf: 5; BLA inhibitor ct: 14

What do the screens show for `OCCCc1nc2n(n1)C(c1ccccc1Cl)C=C(c1cccs1)N2` (stereo not drawn)?
TLR4-MyD88 BLA: 32*; MT1-MMP act inh: -72; TLR9-MyD88 block: 51*; NOD2-RIPK2 inh: 72*; SKN-1 inh: 1; TLR4 MyD88 cnf: 19; BLA inhibitor ct: 52*

Results for N#Cc1cccc(NC(=O)CSc2ccc3c4c(cccc24)C(=O)c2ccccc2-3)c1 ?
TLR4-MyD88 BLA: 54*; MT1-MMP act inh: -131; TLR9-MyD88 block: 20; NOD2-RIPK2 inh: 13; SKN-1 inh: 49; TLR4 MyD88 cnf: 36*; BLA inhibitor ct: 65*

What do the screens show for `C=CCNc1sc(C(=O)c2ccc(Br)s2)c(N)c1C#N`?
TLR4-MyD88 BLA: 37*; MT1-MMP act inh: -20; TLR9-MyD88 block: -3; NOD2-RIPK2 inh: -3; SKN-1 inh: -8; TLR4 MyD88 cnf: 20; BLA inhibitor ct: 55*

How did O=C(CSCc1cccc(Br)c1)N=Nc1c(O)[nH]c2ccccc12 do in these assays?
TLR4-MyD88 BLA: -7; MT1-MMP act inh: 4; TLR9-MyD88 block: 9; NOD2-RIPK2 inh: -2; SKN-1 inh: 15

Results for COCCCNC(=O)c1cn(CCOC)c(=O)c2c1c1ccccc1n2C ?
MT1-MMP act inh: -3; TLR9-MyD88 block: 2; NOD2-RIPK2 inh: 4; SKN-1 inh: 7

How did C[C@@H]1CCC(=O)N(CC[C@H](Oc2ccccc2)c2ccccc2)CC1 do in these assays?
MT1-MMP act inh: 1; TLR9-MyD88 block: 0; NOD2-RIPK2 inh: -8; SKN-1 inh: 9

How did COc1ccccc1CNC(=O)CN(C)S(=O)(=O)c1ccc2c(c1)n(C)c(=O)c(=O)n2C do in these assays?
MT1-MMP act inh: 3; TLR9-MyD88 block: 1; NOD2-RIPK2 inh: 1; SKN-1 inh: 3

What do the screens show for `Cc1ccc(S(=O)(=O)CCC(=O)Nc2cc(C)on2)cc1`?
MT1-MMP act inh: 2; TLR9-MyD88 block: -9; NOD2-RIPK2 inh: -11; SKN-1 inh: 9

How did N#CC1CC(c2ccc([N+](=O)[O-])cc2)=NN1c1ccc([N+](=O)[O-])cc1 (stereo not drawn) do in these assays?
TLR4-MyD88 BLA: 56*; MT1-MMP act inh: -92; TLR9-MyD88 block: 16; NOD2-RIPK2 inh: 7; SKN-1 inh: 4; TLR4 MyD88 cnf: 56*; BLA inhibitor ct: 83*

Results for Nc1cccc(-c2cn3cc(C(F)(F)F)cc(Cl)c3n2)c1 ?
TLR4-MyD88 BLA: -5; MT1-MMP act inh: 7; TLR9-MyD88 block: -1; NOD2-RIPK2 inh: -9; SKN-1 inh: -22

How did Cc1ccc(S(=O)(=O)NC(C(=O)Oc2ccc3c(C(F)(F)F)cc(=O)oc3c2)c2ccccc2)cc1 (stereo not drawn) do in these assays?
TLR4-MyD88 BLA: 38*; MT1-MMP act inh: 0; TLR9-MyD88 block: 3; NOD2-RIPK2 inh: 0; SKN-1 inh: 4; TLR4 MyD88 cnf: 31*; BLA inhibitor ct: 62*

What do the screens show for `COc1ccc(CSc2nnc(SCc3ccc([N+](=O)[O-])cc3)s2)cc1`?
TLR4-MyD88 BLA: 14; MT1-MMP act inh: -4; TLR9-MyD88 block: -4; NOD2-RIPK2 inh: -3; SKN-1 inh: -10

How did COc1ccccc1N1CCN(C(=O)CSc2nc3ccccc3nc2N2CCC(C)CC2)CC1 do in these assays?
MT1-MMP act inh: -10; TLR9-MyD88 block: -10; NOD2-RIPK2 inh: -15; SKN-1 inh: 10

How did O=C(NC(=S)N1CCCCC1)c1csc([N+](=O)[O-])c1 do in these assays?
MT1-MMP act inh: 8; NOD2-RIPK2 inh: -10; SKN-1 inh: -13

How did O=C(NCc1ccc2c(c1)OCO2)C1CC(=O)N(c2ccc(F)cc2)C1 (stereo not drawn) do in these assays?
TLR4-MyD88 BLA: 25*; MT1-MMP act inh: 4; TLR9-MyD88 block: -7; NOD2-RIPK2 inh: 2; SKN-1 inh: -2; TLR4 MyD88 cnf: -8; BLA inhibitor ct: 7

What do the screens show for `CC(C)c1cc(C(=O)NNC(=S)NCc2ccco2)c(O)c(C(C)C)c1`?
TLR4-MyD88 BLA: 9; MT1-MMP act inh: -13; TLR9-MyD88 block: -3; NOD2-RIPK2 inh: -2; SKN-1 inh: 2
